Experimental data pooled from the literature.
Each line is one published result; the experiments were not run side by side.
BCHE: Cholinesterase (BCHE, Homo sapiens, UniProt P06276)

| SMILES | target | assay | setting | endpoint | value |
| --- | --- | --- | --- | --- | --- |
| CCN(CC)CCCC[C@H](NC(=O)[C@H](CC(C)C)NC(=O)[C@H](C)NC(=O)[C@H](Cc1ccccc1)NC(=O)c1ccc(C(C)(C)C)cc1)C(=O)N[C@@H](CO)C(=O)OC | Chromatin remodeling regulator CECR2 (CECR2, Homo sapiens, UniProt Q9BXF3) | thermal stability, DSF | 25 µM | ΔTm | 0.58 °C |
| Cc1nn(C)cc1-c1nc2c(N3CCN(Cc4ccc(Cl)cc4)CC3)c(Cl)cnc2[nH]1 | Interferon-induced, double-stranded RNA-activated protein kinase (EIF2AK2, Homo sapiens, UniProt P19525) | binding, competition with immobilised ligand | 1 µM | remaining binding | 95% |
| COc1cc2c(cc1OC)C(=O)C(CC1CCN(Cc3ccccc3)CC1)C2 (centres unmarked) | BCHE | enzyme activity, inhibitor, Ellman | 1 µM | inhibition | 22.5% |
| Nc1ncc(-c2nc(N3CCOCC3)nc(N3CCOCC3)n2)c(C(F)F)n1 | Peripheral plasma membrane protein CASK (CASK, Homo sapiens, UniProt O14936) | binding, competition with immobilised ligand | 10 µM | remaining binding | 77% |
| C=CCn1c2cc(OC(=O)CCN3CCN(Cc4ccccc4)CC3)ccc2c2ccnc(C)c21 | BCHE | enzyme activity, inhibitor, Ellman | 1 µM | inhibition | 29.9% |
| COc1ncccc1-c1cnn2ccc(N3CCN(C(=O)OC(C)C)CC3)nc12 | Dual specificity mitogen-activated protein kinase kinase 5 (MAP2K5, Homo sapiens, UniProt Q13163) | binding, competition with immobilised ligand | 1 µM | remaining binding | 65% |
| NC(=O)c1cccc(-c2cccc(OC(=O)NC3CCCCC3)c2)c1 | Cocaine esterase (CES2, Homo sapiens, UniProt O00748) | enzyme activity, inhibitor | pH 7.4 | kinact/KI | 3900 M⁻¹ s⁻¹ |
| C#Cc1n[nH]c2c(-c3cn(C(C)c4ccccn4)c(=O)[nH]c3=O)cc(F)cc12 (centres unmarked) | Fibroblast growth factor receptor 1 (FGFR1, Homo sapiens, UniProt P11362, V561M) | enzyme activity, inhibitor | 1 µM | inhibition | 11.4% |
